Compounds with a hit are over-represented: about 2.1% of the library has one in this group of screens.
APJ ag = APJ receptor agonism | P35414 | CHO-K1 APJ PathHunter beta-arrestin, luminescence; 0% DMSO wells, 100% apelin | activation, % at 20 µM | 0.11% of 330,000 active | AID 2520;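 active = activation more than six SD over the plate average, tested at 20 µM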;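 also: 0% = DMSO alone and 100% = apelin-13 at 10 nM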
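Material: CHO-K1 APJ beta-arrestin complementation cell line; Input: cell density 1000 per well; Incubation: compound stimulation 90 min at 25 °C, detection 60 min; Signal: luminescence from split beta-galactosidase complementation, Galacton Star/Emerald II substrate; Controls: DMSO-only wells as negative, 10 nM Apelin-13 as positive control.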
EBI2 block = antagonists of human EBI2 receptor; EBI2 beta-arrestin recruitment, luminescence, 7a,25-OHC stimulated; inhibition, % at 5 µM; 0.81% of 360,000 active; AID 651636; P32249; in the data active = inhibition above about 38%;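 also: enzyme fragment complementation signal reports receptor beta-arrestin coupling in cells; 0% = agonist plus DMSO wells and 100% = wells without agonist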
APJ antagonist = APJ receptor antagonism. 0.32% of 330,000 active. P35414. CHO-K1 APJ beta-arrestin complementation, luminescence. AID 2521. inhibition, % at 20 µM;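 active = inhibition above about 40% at 20 µM, limit read from the data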;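 also: cells challenged with 10 nM apelin-13 agonist together with compound; plate controls were apelin-13 plus DMSO wells for no effect and DMSO wells lacking apelin-13 for full effect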
CXCR6 inh = CXCR6 (human) receptor inhibition. O00574. AID 602244. CHO-K1 PathHunter CXCR6 beta-arrestin, luminescence. inhibition, % at 20 µM. 0.36% of 360,000 active; in the data active = inhibition above about 34%, passing the limit was not always enough;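 also: antagonist mode with CXCL16 agonist at 10 nM final; 0% = 10 nM CXCL16 with DMSO and 100% = unstimulated wells without agonist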
HTR2A ag = activates the mouse 5-HT2A serotonin receptor | CHO-K1 mHTR2A beta-arrestin complementation, luminescence; percent of 30 µM serotonin response | P35363 | 0.66% of 360,000 active | activation, % at 7.6 µM | AID 624169;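 active = activation above a run cutoff, the mean activation of all tested compounds plus 3 SD, cut at about 14% in these data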;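 also: 0% = plate median of compound wells and 100% = 30 µM serotonin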
Target sequence (P35363 whole entry, looked up): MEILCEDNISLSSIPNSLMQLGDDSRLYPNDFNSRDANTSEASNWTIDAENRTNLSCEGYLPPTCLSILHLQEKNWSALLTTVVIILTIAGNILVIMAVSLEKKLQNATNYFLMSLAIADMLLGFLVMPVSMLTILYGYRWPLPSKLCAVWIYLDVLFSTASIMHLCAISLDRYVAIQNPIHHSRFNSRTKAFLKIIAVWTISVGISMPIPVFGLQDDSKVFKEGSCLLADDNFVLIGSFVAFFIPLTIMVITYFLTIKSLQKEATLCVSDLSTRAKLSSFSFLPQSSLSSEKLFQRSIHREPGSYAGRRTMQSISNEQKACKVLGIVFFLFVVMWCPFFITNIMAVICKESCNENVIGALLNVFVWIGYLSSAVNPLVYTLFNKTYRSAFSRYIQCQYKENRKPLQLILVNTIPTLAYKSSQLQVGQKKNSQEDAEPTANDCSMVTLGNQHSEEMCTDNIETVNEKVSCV
CCR6 antagonist = antagonists of human CCR6 receptor; P51684; CHO-K1 CCR6 PathHunter beta-arrestin, luminescence, CCL20-stimulated; inhibition, % at 20 µM; 0.49% of 340,000 active;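 active = compounds whose inhibition of the agonist-driven luminescence signal at 20 µM reaches about 50%, limit read from the data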;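 also: cells stimulated with CCL20 at 14 nM final; plate controls were DMSO with CCL20 for no effect and DMSO without agonist for full effect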
EBI2 conf = EBI2 (human) antagonism, single concentration confirmation; shares compounds with EBI2 block; EBI2 beta-arrestin luminescence, 7a,25-OHC antagonism; inhibition, % at 5 µM; 29% of 2,400 active;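 active = inhibition of at least 50%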
EBI2 agonist = EBI2 agonism counter-screen; shares compounds with EBI2 block; EBI2-expressing cells, agonist mode, luminescence, 60 min; 0% vehicle, 100% 7α,25-dihydroxycholesterol control; activation, % at 5 µM; 2,400 tested, under 10 active; AID 652000;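 active = activation of at least 50%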
bGal counter = counter-screen for EBI2 antagonists: E. coli beta-galactosidase inhibition; shares compounds with EBI2 block; purified beta-galactosidase, luminescent Galacton Star, 15 min; inhibition, % at 5 µM; 1% of 2,400 active; AID 652176;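 active = replicate-average signal at least 3 plate SD below neutral wells, shown as high inhibition, flagging enzyme-inhibiting false positives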;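 also: 0% = DMSO wells with enzyme and 100% = wells lacking enzyme; higher means stronger loss of beta-gal luminescence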
* hit, by the source's call; · = no result given.

SMILES | APJ ag | EBI2 block | APJ antagonist | CXCR6 inh | HTR2A ag | CCR6 antagonist | EBI2 conf | EBI2 agonist | bGal counter
CCOc1ccc(/C=C/C2=NNC(=O)CC2)cc1 | -1 | -10 | -9 | -6 | 2 | 13 | · | · | ·
CC1CCN(C(=O)c2ccc3ccccc3c2)CC1 | 3 | 46* | 5 | 0 | -2 | 27 | 48 | 0 | -1
COc1ccc(C2=CC(=O)C[C@H](c3ccc(Cl)cc3)C2)cn1 | -2 | 50* | 11 | 2 | -5 | 15 | 40 | 0 | -13
CCN(CC)S(=O)(=O)c1cccc(-c2nnc(SCCOc3ccccc3C)o2)c1 | -7 | 50* | 12 | 0 | -4 | 18 | 35 | 0 | -1
O=[N+]([O-])c1ccc(Nc2ccccc2O)c2nonc12 | -3 | 1 | 4 | 25 | -6 | 38 | · | · | ·
Cc1cccc(NCCNc2cccc(C)c2)c1 | -7 | 4 | -2 | 1 | -5 | 9 | · | · | ·
CC1(C)CC2CC(C)(CN2C(=O)COC(=O)c2cccc([N+](=O)[O-])c2)C1 (configuration not stated) | -2 | -6 | 9 | 1 | 2 | 11 | · | · | ·
COc1ccccc1N1CCN(CC(=O)c2c(C)[nH]c3cc(C)ccc23)CC1 | -3 | 40* | 6 | 9 | -7 | -13 | 14 | 0 | -10
Cc1[nH]c2ccc(C(=O)N3CCN(c4ccccc4Cl)CC3)cc2c1C | 0 | 78* | 21 | 1 | 2 | -3 | 56* | 1 | 3
CC(=O)N(/N=C/c1cccc(C)c1)c1nc(-c2ccc(Br)cc2)cs1 | 11 | 3 | -3 | 4 | 3 | 17 | · | · | ·
COc1ccccc1C1CCN(C(=O)c2ccccc2)CC1 | 1 | -29 | 17 | -1 | -1 | 11 | · | · | ·
O=C(c1ccc(Br)s1)N1CCCC1 | -4 | -6 | 10 | 5 | 8 | -11 | · | · | ·
COc1cccc(C2=CC(=O)C[C@H](c3ccc(Cl)cc3)C2)c1OC | -5 | 62* | -5 | 10 | 1 | 14 | 41 | 0 | 12
Cc1ccc2cc(NC(=O)C3(C)CCN3C(C)C)ccc2n1 (configuration not stated) | · | -4 | · | -2 | 1 | · | · | · | ·
Cc1nc(SCC(=O)O)c(C#N)c(-c2ccco2)c1C(=O)N(C)C | 0 | 4 | -22 | 9 | -5 | 6 | · | · | ·
COc1ccc(C2c3ccc(O)cc3Oc3ncn4nc(-c5ccccn5)nc4c32)cc1 (configuration not stated) | -4 | 47* | 25 | -9 | -4 | 9 | 18 | 0 | 6
Cc1nn(S(=O)(=O)c2cccc([N+](=O)[O-])c2)c(C)c1S(=O)(=O)N1CCOCC1 | -2 | -5 | 0 | 5 | -3 | 2 | · | · | ·
CCOc1ccc(C(=O)N2CCCN(C(=O)c3ccc(OCC)cc3)CC2)cc1 | -4 | 45* | 9 | -8 | 3 | 8 | 39 | 4 | 1
CC(C)Oc1ccc(S(=O)(=O)N2CCCCC2)cc1NC(=O)CC1OC(=O)c2ccccc21 (configuration not stated) | -5 | 4 | 15 | -1 | -2 | 2 | · | · | ·
COc1ccc(-c2cc3nc(C)c(CCC(=O)NCc4ccc(F)cc4)c(C)n3n2)c(OC)c1 | 1 | 53* | 10 | -11 | 4 | -1 | 40 | 2 | -7
CC(=O)Nc1cc(-c2ccc(CO)cc2)cn2c(-c3cccc(C(F)(F)F)c3)cnc12 | · | 46* | · | 5 | -5 | · | 24 | -1 | -9
Nc1c(Cl)cc(C2=NCCn3nc4cc(C(F)(F)F)ccc4c32)cc1Cl | -2 | 49* | 10 | -3 | -1 | 2 | 23 | -1 | -8
Cc1cccc(/C=N/NC(=O)c2cc(-c3cccnc3)nc3c2c(C)nn3-c2ccccc2)c1 | -1 | 43* | -3 | 8 | 4 | 5 | 38 | -1 | -16
CCS(=O)(=O)c1nc(S(=O)(=O)c2ccc(C)cc2)c(N2CCCC2)s1 | -2 | 2 | 20 | 8 | -9 | 17 | · | · | ·
Cc1cc(C)c(S(=O)(=O)N2CCN(C(=O)c3ccc(-n4cncn4)c([N+](=O)[O-])c3)CC2)c(C)c1 | 5 | 72* | -57 | -10 | 10 | -3 | 35 | -1 | -8
SMILES | APJ ag | EBI2 block | APJ antagonist | CXCR6 inh | HTR2A ag | CCR6 antagonist | EBI2 conf | EBI2 agonist | bGal counter
Cc1ccccc1S(=O)(=O)NC(=O)C1(C)CCN1C(=O)Cc1ccccc1Cl (configuration not stated) | · | 9 | · | -5 | 0 | · | · | · | ·
O=C(Nc1ccc2c(c1)OCCO2)C(c1cc2ccccc2o1)N1CCN(C/C=C/c2ccccc2)CC1 (configuration not stated) | · | 39* | · | -3 | -6 | · | 7 | -2 | -6
O=C(COc1ccccc1)N1CCN(S(=O)(=O)c2ccc(Cl)cc2)CC1 | 3 | 49* | -2 | -6 | -1 | 8 | 35 | -1 | -4
Cc1ccc(N2CCN(c3ccc(C)cc3)C2c2ccncc2)cc1 | 2 | 51* | 1 | 3 | -6 | 0 | 21 | -1 | -8
Cc1ccc(S(=O)(=O)N/N=C/c2cccn2-c2ccc(Cl)cc2)cc1 | -4 | 9 | 17 | 18 | -2 | -2 | · | · | ·
O=C(Nc1nnc(-c2ccco2)o1)c1ccc(Cl)s1 | -1 | -6 | -16 | 11 | 4 | -4 | · | · | ·
OCCCNc1cc(-c2ccccc2)nc2cc(-c3ccc(F)cc3)nn12 | 3 | 55* | -10 | -4 | 1 | -14 | 49 | -1 | -6
COc1ccc2cc(C(=O)N3CCN(c4ccc(F)cc4)CC3)[nH]c2c1 | -4 | 64* | -3 | -6 | -9 | -12 | 50* | -1 | -16
C=CCOC(=O)C1=C[C@@H](c2csc3ccccc23)[C@H](CCCO)[C@@H](OCC)O1 | -4 | 8 | 14 | 8 | 2 | 17 | · | · | ·
COc1ccc(C2(O)C(=O)Nc3ccc(C)cc32)cc1OC (configuration not stated) | -5 | 0 | -1 | 8 | 2 | 8 | · | · | ·
C[C@]12c3[nH]c4ccccc4c3CCN1C(=O)C(CC(=O)NCCN1CCOCC1)C[C@@H]2C(=O)N1CCCCC1 (some centres not stated) | -1 | -16 | 10 | 1 | 12 | 14 | · | · | ·

Screening results (PubChem)
